Measurements as given in ChEMBL document CHEMBL3792368, “Design, synthesis, and in vitro and biological evaluation of potent amino acid-derived thiol inhibitors of the metallo-β-lactamase IMP-1” (Eur J Med Chem, 2016).
Active and inactive are the calls of the source. The rule behind the calls is not given here.

Assays:
[1] = system: Pseudomonas aeruginosa; assay: Uncompetitive inhibition of Pseudomonas aeruginosa 101/1477 IMP-1 expressed in Escherichia coli BL21(DE3) using benzylpenicillin as substrate assessed as residual activity measured for 5 mins by UV multiplate spectrophotometry
In short: (§1)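 IMP-1 lacking the first 21 signal-peptide residues, expressed and purified by a previously published protocol. Kinetic assays were run at pH 7 and read out as residual enzyme activity. The chromogenic cephalosporin CENTA was not used as substrate because thiol inhibitors react with it.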

[2] = system: Pseudomonas aeruginosa; assay: Competitive inhibition of Pseudomonas aeruginosa 101/1477 IMP-1 expressed in Escherichia coli BL21(DE3) using benzylpenicillin as substrate assessed as residual activity measured for 5 mins by UV multiplate spectrophotometry; in short: as §1
[3] = Competitive inhibition of IMP-1 (unknown origin)
[4] = system: Enterobacter cloacae; assay: Inhibition of IMP-4 in Enterobacter cloacae ECL1 assessed as reduction of imipenem MIC at 50 mM relative to control
[5] = system: Escherichia coli BL21; assay: Inhibition of IMP-1 in Escherichia coli BL21 assessed as reduction of imipenem MIC at 50 mM relative to control
[6] = system: Enterobacter cloacae; assay: Inhibition of IMP-4 in Enterobacter cloacae ECL1 assessed as imipenem MIC at 50 mM (reference value: 1.5 ug/ml)
[7] = system: Escherichia coli BL21; assay: Inhibition of IMP-1 in Escherichia coli BL21 assessed as imipenem MIC at 50 mM (reference value: 2 ug/ml)
[8] = system: Enterobacter cloacae; assay: Inhibition of IMP-4 in Enterobacter cloacae ECL2 co-expressing TEM1 assessed as reduction in imipenem MIC at 50 mM
[9] = system: Enterobacter cloacae; assay: Inhibition of IMP-4 in Enterobacter cloacae ECL2 co-expressing TEM1 assessed as imipenem MIC at 50 mM (reference value: 0.5 ug/ml)

Row | SMILES | Kiuc [1] [mM] | Kic [2] [µM] | other results
1 | O=C(CCCS)N[C@@H](Cc1c[nH]c2ccccc12)C(=O)O | > 1 | 8.62 | –
2 | O=C(CS)N[C@@H](Cc1ccc(O)cc1)C(=O)O | > 1 | 4.55 | –
3 | O=C(CCS)N[C@H](Cc1ccccc1)C(=O)O | – | – | Ki [3]: 88 nM
4 | O=C(CS)N[C@@H](Cc1ccc(OCc2ccccc2)cc1)C(=O)O | > 1 | 0.086 | fold change (FC) [4]: 3.9; fold change (FC) [5]: 5.2; MIC [6]: 0.38 µg/mL; MIC [7]: 0.38 µg/mL; inhibition [8]: inactive; MIC [9]: 0.5 µg/mL
5 | O=C(CCS)N[C@@H](Cc1ccccc1)C(=O)O | 0.0602 | 1.45 | –
6 | O=C(CCCS)N[C@@H](Cc1ccc(O)cc1)C(=O)O | > 1 | 5.63 | –
7 | O=C(CCCS)N[C@@H](Cc1ccccc1)C(=O)O | > 1 | 2.82 | –
8 | O=C(CS)N[C@@H](Cc1c[nH]c2ccccc12)C(=O)O | > 1 | 0.47 | –
9 | CC(=O)SCC(=O)O | 0.00264 | 0.32 | –
10 | O=C(CCS)N[C@@H](Cc1ccc(OCc2ccccc2)cc1)C(=O)O | > 1 | 9.39 | –
11 | O=C(CS)N[C@@H](Cc1ccccc1)C(=O)O | > 1 | 0.25 | –
12 | O=C(CCS)N[C@@H](Cc1ccc(O)cc1)C(=O)O | > 1 | 5.18 | –
13 | O=C(CCCS)N[C@@H](Cc1ccc(OCc2ccccc2)cc1)C(=O)O | > 1 | 5.85 | –
14 | O=C(CCS)N[C@@H](Cc1c[nH]c2ccccc12)C(=O)O | > 1 | 5.02 | –
